Data reported in article PMC10570058 (Nucleic Acids Research, 2023).

Tests used:
[1] = target: Polθ ATPase domain (human) (UniProt O75417); experiment: mass photometry
[2] = tested on: Polθ ATPase domain binding to ssDNA; experiment: Microscale thermophoresis
[3] = tested on: Polθ recruitment to ssDNA in U2OS cells; experiment: Laser micro-irradiation and immunofluorescence, Polθ recruitment to ssDNA; assay type: cell-based, human; conditions: 200 μM, 24 h, U2OS POLQ KO cells expressing Myc-Polθ
[4] = tested on: RPE1 TP53−/−BRCA1−/− cells; experiment: DNA fiber assay with S1 nuclease digestion; assay type: cell-based; conditions: 200 μM NVB vs vehicle
Outline: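 Cells (F12, 10% FBS) seeded 24 h, pulsed with 200 μM CldU for 30 min, washed, then 100 μM IdU for 2 h with test compound (200 μM) or DMSO added alongside. CSK permeabilisation 10 min RT. Nuclei were treated with 10 U/ml S1 nuclease (pH 4.6 buffer) for 30 min at 37°C or left undigested. Agarose-plug extraction was used, and ≥200 IdU tracks were scored per treatment (Mann–Whitney).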

Polθ-ATPase domain = experiment: Thermal stability assay; assay type: binding; conditions: 500 μM compound vs DMSO

Polθ ATPase domain, sequence (O75417 67-894): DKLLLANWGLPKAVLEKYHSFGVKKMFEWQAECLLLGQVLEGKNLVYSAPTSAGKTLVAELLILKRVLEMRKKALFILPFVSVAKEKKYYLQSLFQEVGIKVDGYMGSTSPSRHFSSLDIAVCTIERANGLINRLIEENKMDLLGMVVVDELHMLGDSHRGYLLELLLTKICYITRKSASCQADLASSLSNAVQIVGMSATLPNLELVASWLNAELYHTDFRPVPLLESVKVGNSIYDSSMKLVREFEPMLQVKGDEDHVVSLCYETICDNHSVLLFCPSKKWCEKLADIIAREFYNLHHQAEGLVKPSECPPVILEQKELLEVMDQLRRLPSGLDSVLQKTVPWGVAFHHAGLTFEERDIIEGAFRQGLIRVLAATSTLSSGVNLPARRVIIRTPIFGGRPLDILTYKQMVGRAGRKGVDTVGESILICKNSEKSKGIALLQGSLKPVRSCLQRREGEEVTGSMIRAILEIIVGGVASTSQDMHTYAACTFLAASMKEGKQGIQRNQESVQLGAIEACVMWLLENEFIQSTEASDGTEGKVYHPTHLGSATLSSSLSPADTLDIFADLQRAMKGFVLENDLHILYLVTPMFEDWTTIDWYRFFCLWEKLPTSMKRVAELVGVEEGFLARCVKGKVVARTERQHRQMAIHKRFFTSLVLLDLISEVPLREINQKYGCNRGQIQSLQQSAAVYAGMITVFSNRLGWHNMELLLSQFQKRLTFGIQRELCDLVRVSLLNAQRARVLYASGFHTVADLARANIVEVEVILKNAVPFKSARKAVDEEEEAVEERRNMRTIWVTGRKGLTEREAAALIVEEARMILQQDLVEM

Molecule: Polθ ATPase domain (from UniProt O75417 67-894) (domain or fragment)
- stoichiometry N [1]: 4

Molecule: CO[C@@H]1[C@@H](OC(N)=O)[C@@H](O)[C@H](Oc2ccc3c(O)c(NC(=O)c4ccc(O)c(CC=C(C)C)c4)c(=O)oc3c2C)OC1(C)C [NVB, Novobiocin]
- Effect on Polθ binding to ssDNA ([2]; NVB 100-2000 μM in MST buffer, 120 mM KCl): dose-dependent inhibition
- Polθ blocked from being recruited to damage sites [3]: ~96%
- IdU track lengths following S1 nuclease treatment [4]: dramatic shortening
- Change in the scattering peak maximum (Polθ-ATPase domain): +2 °C

Molecule: Nc1ncnc2c1ncn2[C@@H]1O[C@H](COP(=O)(O)OP(=O)(O)NP(=O)(O)O)[C@@H](O)[C@H]1O [AMP-PNP]
- Effect on Polθ binding to ssDNA ([2]; 2000 μM AMP-PNP, MST buffer with 5 mM MgCl2): unable to block
